Screens as filed in PubChem.
Only some compounds are listed: those with a hit (about 2.3% of all), similar ones and a draw of the others.
T cruzi inh: inhibitors of intracellular T. cruzi growth, primary screen, luminescence, NIH3T3 host cells; T. cruzi beta-gal in NIH3T3, 90 h; inhibition, % (no concentration beside the values); hit rate 1.4% among 300,000;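 active means mean inhibition across valid replicates above about 55%, limit read from the data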;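 further: signal also drops with host cell toxicity which is not excluded here; 0% = plate median of DMSO wells and 100% = zero luminescence signal; higher percent means less beta-gal luminescence so fewer parasites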
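Read-out: Parasite load inhibition, % | Test system: Mouse NIH/3T3 fibroblasts infected with β-gal-expressing T. cruzi Tulahuen C4 | Amount: 5,000 cells/well | Medium: DMEM, 2% fetal bovine serum | Signal: GalScreen β-gal luminescence, detergent lysis, 60 min | Timing: 3 h attach, ≥90 h co-culture | Also added: Tulahuen C4 trypomastigotes, 5000/well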
Bfl-1 A1 inh: caspase 3/7 activation in MEF A1-2A-BIM cells, primary screen, A1 inhibitor project, cell-based, luminescence, HTS; caspase activation, % (test concentration not listed); hit rate 0.066% among 330,000; Caspase-Glo 3/7 luminescence, 3 h; percent of clofoctol response, vehicle zero;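 active means over half of replicate activation scores above 10%, or exactly half above 10 with the replicate mean above 10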
Beta cell apopt: inhibitors of cytokine-induced beta cell apoptosis, primary screen, luminescence; protection from apoptosis, % (concentration not given with the values); hit rate 0.8% among 300,000; AID 435005, 2010; INS-1E cytokine-induced death, ATP luminescence, 48 h; percent of positive-control rescue, neutral wells zero;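 active means Every replicate reaches about 75%, or at least half do and their mean reaches it too, limit read from the data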;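 further: 0% = cytokine-treated negative control wells and 100% = positive control rescue; higher means more ATP so stronger rescue from cytokine killing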
HIF activator: HIF pathway transcriptional activators, primary screen, cell-based, U2OS HRE-luciferase, luminescence; AID 1910, 2009; hit rate 0.32% among 300,000; activation, % at 7.5 µM (by protocol); U2OS HRE-luciferase reporter; normalized: DMSO 0%, desferrioxamine 100%;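 active means mean activation of at least 10% of the iron chelator positive control signal, with at least half of replicates also reaching 10%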
KLF5 inhibitor: KLF5 expression inhibitors, primary screen, DLD-1 cells, luminescence. inhibition, % at 5 µM. hit rate 0.23% among 290,000. DLD-1 KLF5 promoter-luciferase reporter. AID 1700, 2009;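 active means inhibition above a per-plate limit of that plate's mean compound inhibition plus 3 SD, cut at about 60% in these data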;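 further: 0% = DMSO wells and 100% = LY294002 at 200 µM; higher means less KLF5 promoter-driven luciferase light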
KLF5 inh confirm: KLF5 expression inhibitors, confirmation, DLD-1 cells, luminescence; shares compounds with KLF5 inhibitor; DLD-1 KLF5 promoter firefly luciferase reporter; inhibition, % at 4 µM; hit rate 79% among 610;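 active means inhibition above a set limit taken from the earlier primary screen, cut at about 63% in these data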;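 further: 0% = DMSO wells and 100% = LY294002 at 200 µM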
IEC-6 tox trip: cytotoxicity in rat IEC-6 cells, cytotoxicity control for KLF5 inhibitor project, cell-based, luminescence, triplicate. shares compounds with KLF5 inhibitor. hit rate 56% among 610. IEC-6 rat intestinal cells, viability luminescence. inhibition, % at 4 µM; in the data active means inhibition above about 23%;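 further: cells exposed to compounds for 48 hours before viability read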
The depositor's hits bear a star; nt = no result given.

SMILES	T cruzi inh	Bfl-1 A1 inh	Beta cell apopt	HIF activator	KLF5 inhibitor	KLF5 inh confirm	IEC-6 tox trip
CCCCN=C[C@]12CCC(O)CC1(O)CCC1[C@@H]2CC[C@]2(C)[C@H](C3C=CC(=O)O3)CCC12O (stereo partly drawn)	2	2	-10	-3	106*	105*	-1
Cc1ccc(OC(F)F)c(N2C(=O)C3C4CCC(O4)C3C2=O)c1 (stereo not drawn)	nt	-1	1	nt	nt	nt	nt
C[n+]1c(-c2ccccc2)c2cc(N)ccc2c2ccc(N)cc21	62*	-2	97*	1	108*	86*	-9
C[C@]12CCC3C(CCC4=CC(O)CC[C@@]43/C=N/O)C1(O)CCC2C1=CC(=O)OC1 (stereo partly drawn)	-4	0	-3	-4	91*	104*	-10
CN1CCc2nc(N)c(C#N)c(-c3ccccc3)c2C1	-10	1	nt	0	-43	nt	nt
CN(C)C(=O)Oc1ccc2c(c1)O/C(=C\c1cccc([N+](=O)[O-])c1)C2=O	-4	0	-6	-1	-14	nt	nt
C[C@H]1[C@H](OC(=O)CCC(=O)NCc2ccc(C(=O)O)cc2)O[C@@H]2O[C@@]3(C)CC[C@H]4[C@H](C)CC[C@@H]1C24OO3	3	0	30	2	80*	84*	26*
C[n+]1c(-c2ccccc2)cc(-c2ccc(Cl)cc2)cc1-c1ccccc1	51	1	39	0	-2	nt	nt
C/C=C(\C)C(=O)N[C@@H](c1ccccc1)[C@@H](O)C(=O)O[C@H]1C[C@@]2(O)[C@@H](OC(=O)c3ccccc3)C3[C@](C)(C(=O)[C@H](OC(C)=O)C(=C1C)C2(C)C)[C@H](O)C[C@H]1OC[C@@]31OC(C)=O (stereo partly drawn)	56*	1	5	0	64*	86*	71*
C[C@]12CC[C@H]3[C@@H](CC[C@]4(O)C[C@@H](O)CC[C@]34C=O)[C@@]1(O)CC[C@@H]2C1=CC(=O)OC1	nt	0	0	nt	nt	nt	nt
COc1cccc(OCc2cc(C(=O)N3C[C@H]4C[C@@H](C3)c3cccc(=O)n3C4)no2)c1	-18	nt	nt	2	-90	nt	nt
CC(C)CC(NC(=O)CCCNC(=O)CCC(=O)OC1O[C@H]2OC3(C)CC[C@H]4[C@H](C)CCC(C1C)C24OO3)C(=O)O (stereo partly drawn)	10	-1	22	1	82*	82*	20
CC(=O)O[C@@]12CO[C@@H]1C[C@@H](O)[C@@]1(C)C(=O)[C@H](O)C3=C(C)[C@@H](OC(=O)[C@H](O)[C@@H](NC(=O)c4ccccc4)c4ccccc4)C[C@@](O)([C@@H](OC(=O)c4ccccc4)C12)C3(C)C (stereo partly drawn)	71*	0	3	0	76*	87*	72*
CC1C(OC(=O)CCC(=O)NC(C)(C)CO)O[C@H]2OC3(C)CC[C@H]4[C@H](C)CCC1C24OO3 (stereo partly drawn)	8	2	22	2	82*	85*	23*
COC(=O)C1=C(c2cccc(C#N)c2)C[C@@H]2CC[C@H]1N2C(=O)NCC1CC1	nt	0	-1	nt	nt	nt	nt
COc1cc(OC)c(C=O)c(OC(=O)N(C)C)c1	-8	-1	-7	-1	-9	nt	nt
